The IC50 is the concentration needed to halve the response being measured.

Experimental findings from ChEMBL document CHEMBL3576764, “α-Ketoamino acid ester derivatives as promising MAO inhibitors” (Bioorg Med Chem Lett, 2014) are described below.

Data set [1] has as its target T1, Amine oxidase [flavin-containing] A (Rattus norvegicus, UniProt P21396).
T1 sequence (P21396 whole entry): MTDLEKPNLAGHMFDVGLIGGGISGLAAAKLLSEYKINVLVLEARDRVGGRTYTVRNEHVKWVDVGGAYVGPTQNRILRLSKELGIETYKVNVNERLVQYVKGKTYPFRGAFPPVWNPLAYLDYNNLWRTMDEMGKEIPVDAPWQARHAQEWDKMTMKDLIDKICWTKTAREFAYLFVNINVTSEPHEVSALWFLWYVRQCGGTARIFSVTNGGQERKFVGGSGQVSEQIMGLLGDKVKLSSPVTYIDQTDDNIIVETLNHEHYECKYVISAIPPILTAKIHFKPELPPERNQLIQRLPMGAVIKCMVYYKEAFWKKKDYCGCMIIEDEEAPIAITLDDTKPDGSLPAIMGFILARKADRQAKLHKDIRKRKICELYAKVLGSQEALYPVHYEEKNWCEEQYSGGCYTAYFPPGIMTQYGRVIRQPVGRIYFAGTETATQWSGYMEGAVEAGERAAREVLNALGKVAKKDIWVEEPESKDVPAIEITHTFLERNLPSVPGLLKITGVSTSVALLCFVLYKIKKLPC
The experiment in a line: Inhibition of MAO-A in rat liver mitochondria using serotonin as substrate preincubated with enzyme for 60 mins prior to substrate addition.

In data set [2] the target is T2, Amine oxidase [flavin-containing] B (Bos taurus, UniProt P56560).
T2 sequence (P56560 whole entry): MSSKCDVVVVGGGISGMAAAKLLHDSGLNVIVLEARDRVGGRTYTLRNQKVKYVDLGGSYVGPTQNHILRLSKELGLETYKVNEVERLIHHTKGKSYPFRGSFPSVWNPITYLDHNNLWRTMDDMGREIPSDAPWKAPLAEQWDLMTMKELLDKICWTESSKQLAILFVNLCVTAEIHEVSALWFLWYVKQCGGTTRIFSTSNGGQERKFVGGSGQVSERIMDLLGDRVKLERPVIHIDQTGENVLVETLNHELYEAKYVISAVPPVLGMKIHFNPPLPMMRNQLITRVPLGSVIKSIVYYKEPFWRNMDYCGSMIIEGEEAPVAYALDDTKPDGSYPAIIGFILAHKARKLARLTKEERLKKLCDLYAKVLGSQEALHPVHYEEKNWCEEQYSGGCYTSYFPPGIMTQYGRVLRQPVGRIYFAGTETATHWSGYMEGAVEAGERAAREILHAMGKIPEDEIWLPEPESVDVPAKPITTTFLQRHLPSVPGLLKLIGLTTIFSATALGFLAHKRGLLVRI
In words: Inhibition of MAO-B in bovine brain mitochondria using benzylamine as substrate.

Data set [3] can be described thus: Selectivity index, ratio of IC50 for MAO-B in bovine brain mitochondria to IC50 for MAO-A in rat liver mitochondria. Summed up: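 Enzyme source was mitochondria: rat liver for MAO-A, and bovine brain for MAO-B. Compounds were preincubated 60 min with enzyme before substrate was added: serotonin for MAO-A, benzylamine for MAO-B. Clorgyline served as the irreversible, time-dependent reference. Values are reported as IC50, and the selectivity index was derived from the MAO-A and MAO-B IC50s.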

The test system of data set [4] is Mus musculus. In words: Toxicity in mouse assessed as mortality up to 250 mg/kg, po. The class given is organism-based. To be noted: in vivo. In outline:
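Acute oral toxicity study in male mice, with oral dosing up to 250 mg/kg and mortality recorded.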

In data set [5] the test system is Mus musculus. In words: Toxicity in mouse up to dosed through parenteral route. The conditions noted are these: in vivo.

Molecules are shown by their SMILES.

Regarding `COC(=O)CCCCCNC(=O)c1ccc(NC(=O)C(=O)c2ccccc2NC(C)=O)cc1`, the IC50 is 0.093 µM in data set [1] and 780 µM in data set [2]. Besides, the Selectivity Index in data set [3] turned out to be 8380.

Consider `COC(=O)[C@@H](NC(=O)c1ccc(NC(=O)C(=O)c2ccccc2NC(C)=O)cc1)C(C)C`, for which the IC50 in data set [1] was 0.0028 µM; in data set [2], 430 µM. In addition, in data set [3], the Selectivity Index is 154000. In addition, the Activity entry in the data set with Mus musculus [4] and with Mus musculus [5] was “Non-toxic” each time.

As for `COC(=O)[C@H](CC(C)C)NC(=O)C(=O)c1ccccc1NC(C)=O`, the concentration for half-maximal inhibition (IC50) came out at 0.072 µM in data set [1] and 480 µM in data set [2]. The Selectivity Index in data set [3] was 6660.

With `COC(=O)C(C)(C)NC(=O)c1ccc(NC(=O)C(=O)c2ccccc2NC(C)=O)cc1`, the IC50 is 0.043 µM in data set [1] and 360 µM in data set [2]. Also, in data set [3], the Selectivity Index turned out to be 8370.

Consider `COC(=O)CCNC(=O)c1ccc(NC(=O)C(=O)c2ccccc2NC(C)=O)cc1`, for which the values for the IC50 in data set [1] and in data set [2] were 0.018 µM and 530 µM, respectively. Also, the Selectivity Index in data set [3] turned out to be 29400. Besides, the Activity result in the data set on Mus musculus [4] and in the data set with Mus musculus [5] was “Non-toxic” each time.

`COC(=O)[C@H](C)NC(=O)c1ccc(NC(=O)C(=O)c2ccccc2NC(C)=O)cc1`: the IC50 in data set [1] turned out to be 0.036 µM; in data set [2] it was 730 µM. Besides, in data set [3], the Selectivity Index was 20300. Further, the Activity result in the data set on Mus musculus [4] and with Mus musculus [5] was “Non-toxic” each time.

Regarding `COC(=O)CCCCCNC(=O)C(=O)c1ccccc1NC(C)=O`, the IC50 was found to be 0.068 µM in data set [1] and 590 µM in data set [2]. In data set [3], the Selectivity Index amounted to 8670.

As to `COC(=O)[C@H](Cc1ccccc1)NC(=O)c1ccc(NC(=O)C(=O)c2ccccc2NC(C)=O)cc1`, the results for the IC50 in data set [1] and in data set [2] were 0.036 µM and 280 µM, respectively. The Selectivity Index in data set [3] turned out to be 7770.

For the compound `COC(=O)CCCNC(=O)c1ccc(NC(=O)C(=O)c2ccccc2NC(C)=O)cc1`, the IC50 in data set [1] was determined as 0.049 µM; in data set [2], 590 µM. Besides, the Selectivity Index in data set [3] was 12000.

In the case of `CC(=O)N1C(=O)C(=O)c2ccccc21`, the figures for the IC50 in data set [1] and in data set [2] were 0.056 µM and 380 µM, respectively. Besides, the Selectivity Index in data set [3] was determined as 6780.

For `COC(=O)C1(NC(=O)c2ccc(NC(=O)C(=O)c3ccccc3NC(C)=O)cc2)CCCC1`, the IC50 is 0.048 µM in data set [1] and 380 µM in data set [2]. In addition, in data set [3], the Selectivity Index is 7910.

Turning to `COC(=O)CCNC(=O)C(=O)c1ccccc1NC(C)=O`, the results for the IC50 in data set [1] and in data set [2] were 0.033 µM and 990 µM, respectively. Also, the Selectivity Index in data set [3] amounted to 30000. For the same compound, the Activity result in the data set on Mus musculus [4] and with Mus musculus [5] was “Non-toxic” each time.

In the case of `COC(=O)CCCNC(=O)C(=O)c1ccccc1NC(C)=O`, the IC50 in data set [1] amounted to 0.062 µM; in data set [2], 950 µM. Besides, the Selectivity Index in data set [3] is 15300.

For the compound `COC(=O)C[C@H](NC(=O)c1ccc(NC(=O)C(=O)c2ccccc2NC(C)=O)cc1)C(=O)OC`, the results for the IC50 in data set [1] and in data set [2] were 0.06 µM and 790 µM, respectively. For the same compound, in data set [3], the Selectivity Index came out at 13200.

Take `COC(=O)C[C@H](NC(=O)C(=O)c1ccccc1NC(C)=O)C(=O)OC`: the IC50 turned out to be 0.058 µM in data set [1] and 460 µM in data set [2]. The Selectivity Index in data set [3] turned out to be 7930.

Consider `CCOC(=O)c1ccc(NC(=O)C(=O)c2ccccc2NC(C)=O)cc1`, for which the figures for the IC50 in data set [1] and in data set [2] were 0.083 µM and 990 µM, respectively. In addition, the Selectivity Index in data set [3] was found to be 11900.
